Assay results of several laboratories.
Compare with care: the assays were run in different laboratories.
rep main protease: Replicase polyprotein 1ab, main protease (rep, Severe acute respiratory syndrome coronavirus 2, UniProt P0DTD1)

`CC(C)[C@H](NC(=O)OC(C)(C)C)C(=O)N1C[C@@H]2CCC[C@@H]2[C@H]1C(=O)N[C@H](C=O)C[C@@H]1CCNC1=O` has a ΔTm of 11 °C (rep main protease; thermal stability; 40 µM).
With `O=C(Nc1ccccc1)Nn1cnnc1` the inhibition was -7.8% (rep main protease; enzyme activity; inhibitor; 20 µM).
`CCN(C[C@H]1O[C@@H](n2cnc3c(N)ncnc32)[C@H](O)[C@@H]1O)S(=O)(=O)c1ccc(OC)c(C#N)c1` gave a remaining activity of 0.1% (Replicase polyprotein 1ab, methyltransferase (rep, Severe acute respiratory syndrome coronavirus 2, UniProt P0DTD1); enzyme activity; inhibitor; 5 µM).
`Cn1cc2c(n1)c(=O)n(Cc1ccc(F)cc1)c1nn(Cc3ccccc3)c(=O)n21` has an inhibition of 14.9% (rep main protease; enzyme activity; inhibitor; 20 µM).
`CC(C)(C)NC(=O)[C@@H]1CN(Cc2cccnc2)CCN1C[C@@H](O)C[C@@H](Cc1ccccc1)C(=O)N[C@H]1c2ccccc2C[C@H]1O` has an activity vs control of 100% (rep main protease; enzyme activity; inhibitor; FRET; 100 µM).
`Cc1ccc2nc(Cl)c(C=Nc3cc(Br)ccn3)cc2c1` has a ΔTm of 8 to 12 °C (rep main protease; thermal stability; 100 µM).
The activity vs control of `CS(=O)(=O)CCNCc1ccc(-c2ccc3ncnc(Nc4ccc(OCc5cccc(F)c5)c(Cl)c4)c3c2)o1` is reported as 100% (rep main protease; enzyme activity; inhibitor; FRET; 100 µM).
With `Clc1nc2ccccc2cc1/C=N\c1ccc(Br)nc1` the ΔTm was 8 to 12 °C (rep main protease; thermal stability; 100 µM).
`CC(C)C[C@H](NC(=O)OCc1ccccc1)C(=O)N[C@@H](CC(C)C)C(=O)N[C@@H](CC1CCNC1=O)C(=O)C(=O)NC1CC1` (stereo partly shown) gave a kinact/KI of 90500 M⁻¹ s⁻¹ (rep main protease; enzyme activity; inhibitor).
`C=C1CC[C@@H]2[C@](C)(CO)[C@H](O)CC[C@@]2(C)[C@@H]1C/C=C1/C(=O)OC[C@H]1O` gave a remaining activity of 96% (rep main protease; enzyme activity; inhibitor; 20 µM).
